HTRA1 inh: HTRA1 (human) protease inhibition. AID 504803. inhibition, % at 5.96 µM. 340,000 tested, 0.5% active. Q92743. recombinant HTRA1, FP-rhodamine activity-based probe, fluorescence polarization; in the data active = inhibition above about 36%
mABHD4 FP: inhibitors of mouse ABHD4; Q8VD66; purified mABHD4, FP-Rh probe fluorescence polarization; inhibition, % at 8.92 µM; 370,000 tested, 0.54% active; AID 720543;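 active = inhibition exceeding the mean over every tested compound plus 3 SD, cut at about 30% in these data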
Target sequence (Q8VD66 whole entry, looked up): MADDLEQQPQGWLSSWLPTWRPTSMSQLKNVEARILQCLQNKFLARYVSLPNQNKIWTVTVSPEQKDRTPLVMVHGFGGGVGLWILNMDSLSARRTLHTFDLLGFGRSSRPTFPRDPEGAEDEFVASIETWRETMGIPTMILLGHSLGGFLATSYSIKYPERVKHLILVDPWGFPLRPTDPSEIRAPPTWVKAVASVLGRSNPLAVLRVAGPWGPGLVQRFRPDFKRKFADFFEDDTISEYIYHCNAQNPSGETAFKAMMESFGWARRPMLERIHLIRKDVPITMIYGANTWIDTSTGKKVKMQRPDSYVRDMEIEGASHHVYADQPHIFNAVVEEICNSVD
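assay system = mABHD4 protein | compound dosing = single nominal dose of 8.92 µM, 0.89% DMSO final | read-out basis = percent inhibition of probe binding, normalized to plate controls | schedule = Enzyme–compound pre-incubation 45 min, then probe 60 min, both 25 °C | detection = fluorescence polarization, excitation 525 nm, emission 598 nm, BODIPY TMR filters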
TCR-CD3 inh: human TCR-CD3 binding inhibition | TAMRA-labeled TCR probe fluorescence, biochemical | inhibition, % at 9.4 µM | 360,000 tested, 0.37% active; in the data active = inhibition above about 19%;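 also: recombinant mutant TCR 2C K166C tagged with TAMRA read by polarization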
PRMT1 inh: PRMT1 (human) inhibition, primary screen | 370,000 tested, 1.3% active | inhibition, % at 2.79 µM | Q99873 | recombinant PRMT1, activity-based probe fluorescence polarization;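 active = inhibition above about 21% made by adding two undisclosed values, limit read from the data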
SIAE inh: inhibitors of human sialic acid acetylesterase SIAE; inhibition, % at 9.66 µM; 370,000 tested, 0.69% active; SIAE FP-Rh probe binding, fluorescence polarization;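 active = inhibition above a cutoff: mean of compounds within the control limits plus 3 SD of those, cut at about 17% in these data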
mABHD4 conf: ABHD4 (mouse) inhibition, FP confirmation | 1,800 tested, 55% active | purified mABHD4, FP-Rh probe fluorescence polarization | shares compounds with mABHD4 FP | inhibition, % at 8.92 µM;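 active = mean inhibition across replicates above the hit cutoff set in the primary screen, cut at about 30% in these data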
A number is an active result; i = inactive; nt = no result shown; ! = not confirmed by another sample. A selection: hits, their analogues and other compounds. The true share with any hit is near 2.5%.

SMILES	HTRA1 inh	mABHD4 FP	TCR-CD3 inh	PRMT1 inh	SIAE inh	mABHD4 conf
COc1ccc(N2CSC3=C(C#N)C(c4cc(OC)ccc4OC)CC(=O)N3C2)c(OC)c1 (stereo unspecified)	i	nt	nt	nt	nt	nt
COC(=O)C1=C(C)N(Cc2cccc(C(F)(F)F)c2)C(=NCc2ccc3c(c2)OCO3)NC1c1ccc(F)cc1 (stereo unspecified)	nt	44	i	i	i	30
CN(C)C(CNC(=O)c1cc2ccccc2o1)c1ccco1 (stereo unspecified)	i	i	i	i	i	nt
CCCCCNC(=O)c1ccc2c(=O)[nH]c3c(C(=O)NCC4CCCO4)sc(=S)n3c2c1 (stereo unspecified)	i	32.3	i	i	i	40.1
Cc1ccc(NC(=S)NNC(=O)c2cnccn2)cc1	nt	52	nt	i	i	59
CC(C)Oc1ccc(CN2CCC2(C)C(=O)Nc2cnc3ccccc3c2)cc1 (stereo unspecified)	nt	i	i	i	i	nt
O=C1C2C(C(=O)N1/N=C/c1cc([N+](=O)[O-])c(O)cc1O)C1C=CC2C12CC2 (stereo unspecified)	i	31	i	i	i	i
O=C(NCc1ccccc1)C1CC(=O)N(c2ccc(OCC(=O)N3CCOCC3)cc2)C1 (stereo unspecified)	i	i	i	i	i	nt
NC(=Nc1ccc(N)cc1)C(N)=Nc1ccc(N)cc1	i	31	i	i	i	i
Fc1cccc(Cc2c(-c3ccccc3)nc3c4ccccc4ccn23)c1	nt	i	i	i	i	nt
COc1ccc([N+](=O)[O-])c(S(=O)(=O)c2ccc(Cl)cc2)n1	i	i	i	i	i	nt
Nc1c(Cl)ncnc1N/N=C/c1ccccn1	nt	54.2	i	i	i	53.8
CCOc1ncccc1C(=O)NNC(=O)c1ccc(NS(=O)(=O)c2cccs2)cc1	i	i	i	i	i	nt
COc1cccc2c(=O)c3cccc(N)c3[nH]c12	i	58	i	i	i	66
CCOC(=O)CSc1nnc(-c2cc(OC)c(OC)c(OC)c2)o1	i	i	i	i	i	nt
CC(=O)C1CCC2C3CC=C4CC(SC(=N)N)CCC4(C)C3CCC12C (stereo unspecified)	i	45.8	i	i	i	37.9
O=[N+]([O-])c1ccc(/C=N/Nc2nc(N3CCCCC3)nc(N3CCCCC3)n2)o1	i	54	i	i	i	55
CC(OC(=O)[C@@H]1CCCN1C(=O)c1cccs1)C(=O)Nc1cccc([N+](=O)[O-])c1 (stereo partly specified)	i	i	i	i	i	nt
COc1cc(NC(=O)Nc2nc(C(N)Cc3ccc(C(F)(F)F)cc3)cs2)cc(OC)c1OC (stereo unspecified)	nt	44	i	i	i	39
COc1cccc(OC)c1C(=O)Nc1ccc(N2CCCC2)cc1	i	32.9	i	i	i	38.1
O=C(Nc1cc([N+](=O)[O-])ccc1O)c1ccc2c(c1)C(=O)N(Cc1ccco1)C2=O	i	38.0	i	i	i	50.8
COC(=O)C1=C(C)N(Cc2cccc(C(F)(F)F)c2)C(=NCc2ccc(C(F)(F)F)cc2)NC1c1ccc(F)cc1 (stereo unspecified)	nt	35	i	i	i	44
COc1cc(C(=O)OCc2csc(CC(=O)Nc3ccccc3C)n2)ccc1OCC(C)C	i	43	i	i	i	i
COc1cc(/C=N/NC(=O)C(Cc2c[nH]c3ccccc23)NC(=O)OCc2ccccc2)cc([N+](=O)[O-])c1O (stereo unspecified)	i	45.4	i	i	64.5	91.8
CC(Oc1ccc2ccc(=O)oc2c1)C(=O)c1ccccc1 (stereo unspecified)	i	i	i	i	i	nt
SMILES	HTRA1 inh	mABHD4 FP	TCR-CD3 inh	PRMT1 inh	SIAE inh	mABHD4 conf
CCCNC(=O)C1(C)CCCN(C(=O)c2ccccc2OC(F)(F)F)C1 (stereo unspecified)	nt	i	i	i	i	nt
COc1cccc(C(=O)/C=C2\Sc3ccccc3N2C)c1	i	i	i	i	i	nt
Cn1cccc1CC(=O)NN=C/C=C\c1ccco1	nt	i	nt	i	i	nt
N=C(N)SCc1cn(-c2ccccc2)nc1-c1ccc(Br)cc1	i	36	i	i	i	60
COc1ccc(OC)c(/C=C2\SC(=S)N(Cc3cccnc3)C2=O)c1	i	i	i	i	i	nt
CCCNc1c(F)c(F)c2c(C)c3ccccc3nc2c1F	51	51	i	i	i	45
COc1cccc(-c2nc(NCC3CCCO3)c3ccccc3n2)c1O (stereo unspecified)	i	33	i	i	i	34
COC(=O)C1=C(C)N(Cc2ccc(C(F)(F)F)cc2)C(=NCc2ccccc2)NC1c1cccc(F)c1 (stereo unspecified)	nt	34	i	i	i	46
COC(=O)C1=CN(c2ccccc2OC)C(N)=C(C#N)C1c1cccc([N+](=O)[O-])c1 (stereo unspecified)	nt	i	i	i	i	nt
C/C(CC1CC2=C(CC1(C)C)C(C)(C)CCC2)=N\NC(N)=S (stereo unspecified)	i	i	i	i	i	nt
Cc1cn([C@H]2C[C@H](O)[C@@H](/C=C/C(=O)N3CCN(Cc4ccc(F)cc4)CC3)O2)c(=O)[nH]c1=O	nt	i	i	i	i	nt
c1ccc2sc(NN=C3CCCCCC3)nc2c1	i	36	i	i	i	30
O=C(NN1C(=O)/C(=C/c2ccc(O)c(O)c2)SC1=S)c1ccccc1	i	i	i	i	i	nt
COCC(=O)Nc1ccc(N2CCOCC2)c(S(=O)(=O)Nc2ccccc2OC)c1	i	i	i	i	i	nt
Cc1ccc(C)c(OCC(=O)Nc2ccncc2)c1	i	i	i	i	i	nt
O=C(Nc1ccc(F)cc1)C(c1cccc(F)c1)N1CCN(Cc2c(F)cccc2Cl)CC1 (stereo unspecified)	nt	i	i	i	i	nt
CCOC(=O)C1(Cc2ccccc2C(F)(F)F)CCN(C2CCN(C(C)C)CC2)CC1	i	i	i	i	i	nt
CCCOc1ccc(N2C(=O)CC(NCCNc3ccc(S(=O)(=O)CC)cc3)C2=O)cc1 (stereo unspecified)	i	i	i	i	i	nt
COC(=O)C1=C(C)N(C)C(=NCc2ccc(OC)cc2)NC1c1ccc(F)cc1 (stereo unspecified)	nt	i	i	i	i	nt
